High-throughput results deposited in PubChem by several laboratories.
Most compounds without a hit are left out; they make up all but 4.8% or so of the library.
Beta cell apopt: blocks beta cell apoptosis. INS-1E cytokine-induced death, ATP luminescence, 48 h; percent of positive-control rescue, neutral wells zero. protection from apoptosis, % (concentration not given with the values). actives 0.8% (n = 300,000);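 active = Every replicate reaches about 75%, or at least half do and their mean reaches it too, limit read from the data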;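 note: 0% = cytokine-treated negative control wells and 100% = positive control rescue; higher means more ATP so stronger rescue from cytokine killing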
CSC inhib: blocks cancer stem cells | cancer stem cell-like cells viability, luminescence | inhibition, % at 7.5 µM | actives 1.1% (n = 300,000) | AID 2717; in the data active = inhibition above about 75%; tested in HMLE shEcad cells
Efflux pump inh: antifungal efflux pump inhibition, Nile Red retention; S. cerevisiae Candida pump triplex; inhibition, % at 10 µM; actives 0.44% (n = 330,000); AID 485275;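 active = plate passing quality check with inhibition over a set limit, or well fluorescence over plate mean plus 4 SD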;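 note: Nile Red retained in pooled yeast measured as flow cytometry median fluorescence; 0% = buffer negative control and 100% = Enniatin B positive control; higher means more Nile Red kept so more efflux inhibition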
T cruzi inh: blocks replication of Trypanosoma cruzi; actives 1.4% (n = 300,000); inhibition, % (no concentration beside the values); T. cruzi beta-gal in NIH3T3, luminescence, 90 h;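 active = mean inhibition across valid replicates above about 55%, limit read from the data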;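 note: signal also drops with host cell toxicity which is not excluded here; 0% = plate median of DMSO wells and 100% = zero luminescence signal; higher percent means less beta-gal luminescence so fewer parasites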
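System – NIH/3T3 host cells with β-galactosidase reporter T. cruzi · Doses – single 50 nL compound addition per well in DMSO · Reagent – 5000 T. cruzi trypomastigotes/well · Medium – Low-serum DMEM with 2% FBS · Timing – ≥90 h infection period, 3 h prior cell attachment · Evaluation – parasite load inhibition, % · Technique – GalScreen luminescence, 60 min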
SUMO Mot1 rescue: blocks SUMOylation pathway, rescuing yeast Mot1-301 growth; AID 2716; actives 1% (n = 320,000); S. cerevisiae Mot1-301 growth rescue, ATP luminescence, 38.5C; percent above DMSO median, 100 means doubled; growth rescue, % at 18.8 µM;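 active = every valid replicate shows activation above 250% relative to neutral control wells; inactive = the rest, any valid replicate at or below 250%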;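 note: OY570 slx delta 5 strain wells were the positive control but not used for scaling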
WT yeast gro inh: growth inhibition of WT yeast, mitochondrial fusion screen | actives 2.1% (n = 190,000) | inhibition, % at 10 µM | mitochondrial fusion phenotypic screen, WT strain; in the data active = inhibition above about 58%; tested in S. cerevisiae
Cmpd fluor yeast: counter-screen for efflux pump inhibitors: compound fluorescence; shares compounds with Efflux pump inh; S. cerevisiae AD/pABC3, flow cytometry; fluorescence ratio to DMSO, % at 10 µM; actives 4% (n = 1,700);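 active = fluorescence ratio to DMSO above its plate's cutoff, the plate mean ratio plus 5 SD, cut at about 210% in these data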;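 note: unstained yeast with no Nile Red so the signal is compound autofluorescence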
CaMdr1 efflux inh: inhibitors of Candida albicans Mdr1 efflux pump; shares compounds with Efflux pump inh; S. cerevisiae AD/CaMDR1, Nile Red efflux, flow cytometry; inhibition, % at 10 µM; actives 1% (n = 1,700); in the data active = inhibition above about 26%;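 note: 0% = DMSO vehicle and 100% = reference inhibitor; higher means more Nile Red retained so more efflux inhibition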
Cdr2 pump inh: Candida Cdr2 efflux pump inhibition. shares compounds with Efflux pump inh. S. cerevisiae AD/CaCDR2, Nile Red retention, flow cytometry. Nile Red retention ratio vs DMSO, % at 10 µM. actives 4% (n = 1,700); in the data active = Nile Red retention ratio vs DMSO above about 190%;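 note: higher ratio means more blocking of Cdr2 efflux of the dye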
Cdr1 pump inh: Candida Cdr1 efflux pump inhibition; inhibition, % at 10 µM; actives 1% (n = 1,700); S. cerevisiae AD/CaCDR1, Nile Red efflux, flow cytometry; shares compounds with Efflux pump inh;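 active = inhibition above the screen-wide mean plus twice its standard deviation, cut at about 32% in these data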
Active calls of the source: *; nt = no result shown.

SMILES | Beta cell apopt | CSC inhib | Efflux pump inh | T cruzi inh | SUMO Mot1 rescue | WT yeast gro inh | Cmpd fluor yeast | CaMdr1 efflux inh | Cdr2 pump inh | Cdr1 pump inh
CN(Cc1ccccc1)C(=O)CC(c1ccccc1)c1cc(Cl)ccc1O (stereo not given) | 0.9 | 26.4 | 0.4 | nt | 21.3 | -11.0 | nt | nt | nt | nt
CCc1ccc2[nH]c(O)c(N=Nc3nc(-c4ccccc4)cs3)c2c1 | 22.1 | 45.1 | 0.9* | 33.4 | 278.1 | 40.2 | 104.6 | -0.1 | 91.4 | 0.0
Cc1ccc(CN(Cc2cccnc2)C(=O)CN2C(=O)COc3ccccc32)o1 | -0.4 | -14.3 | 5.9* | 55.4* | -8.6 | -10.2 | 111.1 | 0.1 | 97.7 | -0.1
CCn1c(SCC(=O)Nc2c(C#N)cnn2-c2ccccc2)nnc1-c1cccs1 | 1.2 | -3.2 | 0.0 | -4.4 | 6.2 | nt | nt | nt | nt | nt
CCc1ccc(O)c(N=Cc2cccc(C)c2O)c1 | -2.8 | 9.9 | 0.0 | -15.1 | -0.5 | -1.1 | nt | nt | nt | nt
CC(=O)c1ccc(N2CCc3ccccc3C2)c([N+](=O)[O-])c1 | -1.5 | 24.9 | 0.1 | 10.2 | 24.2 | nt | nt | nt | nt | nt
Cc1ccc(NC(=O)C/C(N)=N/O)cc1C | nt | nt | 0.0 | -21.8 | 10.5 | -2.2 | nt | nt | nt | nt
CN(CC(=O)Nc1ccc(F)cc1)C(=O)COC(=O)CCN1C(=O)C2CC=CCC2C1=O (stereo not given) | -3.4 | nt | -0.4 | 13.0 | -2.7 | nt | nt | nt | nt | nt
O=C(O)C(Cc1c[nH]c2ccccc12)NS(=O)(=O)c1cccc2nsnc12 (stereo not given) | -4.7 | 20.4 | 23.6* | -49.1 | -3.9 | -14.9 | 79.0 | 0.0 | 95.4 | -0.5
O=C1COc2ccc(S(=O)(=O)N3CCCC3)cc2N1 | 0.4 | -5.5 | 0.2 | 4.9 | 38.9 | nt | nt | nt | nt | nt
CCN(CC)c1ccc(/C=c2\sc3nnc(-c4ccccc4Cl)n3c2=O)cc1 | 2.4 | 4.0 | 0.7* | -9.5 | -3.1 | 16.3 | 270.8* | 1.1 | 175.1 | 0.7
O=C1c2ccccc2NC(c2ccc(O)cc2)N1c1ccccc1 (stereo not given) | 1.2 | 18.3 | 0.0 | 1.3 | 13.6 | nt | nt | nt | nt | nt
O=C1C=CC(=O)N1c1cccc(-c2ccccc2)c1 | 0.6 | 57.1 | 2.6* | -14.5 | 62.7 | nt | 84.0 | 0.0 | 101.5 | -0.3
O=C1C(Cc2ccccc2)Nc2ncnc(N3CCN(c4ccccc4)CC3)c2N1Cc1ccc(Br)cc1 (stereo not given) | 1.6 | nt | 81.7* | nt | 11.2 | nt | 110.0 | 56.2* | 111.6 | 76.3*
O=C(NNc1cc(N2CCOCC2)nc(N2CCOCC2)n1)C12CC3CC(CC(C3)C1)C2 | -1.0 | -0.1 | -0.2 | 4.3 | 77.6 | 13.1 | nt | nt | nt | nt
CCN(CC)c1ccc(/C=c2/sc3nnc(-c4ccccc4C)n3c2=O)cc1 | -3.0 | 0.7 | 0.6* | 0.1 | 150.4 | 8.3 | 214.9* | 1.2 | 175.4 | 0.0
Cc1cc(C)c(S(C)(=O)=O)c(Oc2ccccc2C)n1 | -5.0 | -6.7 | -0.1 | 7.9 | -11.2 | -7.6 | nt | nt | nt | nt
COc1ccc2cc(C(C)C(=O)Nc3cccc(S(=O)(=O)N(C)C)c3)ccc2c1 (stereo not given) | nt | -3.4 | 3.2* | 15.0 | -23.2 | nt | 100.0 | -0.2 | 94.0 | -0.1
Cn1c(C(=O)OC(C(=O)NC2CCCC2)c2ccncc2)cc2sccc21 (stereo not given) | -2.6 | 1.6 | 0.8 | 20.2 | -16.6 | -0.2 | nt | nt | nt | nt
Cc1sc(NC(=O)Cc2ccc3c(c2)OCO3)nc1-c1ccc2c(c1)CCN2C(=O)c1ccc(F)cc1 | 21.5 | -1.4 | -0.1 | 18.6 | 3.7 | 32.5 | nt | nt | nt | nt
OC(COCCOc1ccc(Br)cc1)CN1CCCCC1 (stereo not given) | 7.9 | 28.5 | -4.3 | 20.3 | 5.3 | 3.2 | nt | nt | nt | nt
Cc1ccc(-c2c[n+](Cc3cccc(Cl)c3)c3n2CCC3)cc1 | nt | nt | 0.1 | 66.8* | -0.9 | nt | 107.2 | -0.1 | 107.2 | 0.0
O=C1/C(=C\c2ccc(O)cc2)SC(=S)N1/N=C/c1ccc(O)cc1 | 2.5 | 6.0 | 0.2 | -16.7 | -9.0 | nt | 96.6 | -0.3 | 106.3 | 0.0
